Laboratory results from PubChem BioAssay.
Active and inactive are the calls of the source.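 Rule for the calls, unless noted: active = viability at or below 10% of carrier control in both of two separate runs; inconclusive = viability at or below 10% in only one of the two runs; inactive = the rest.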

Tests used:
[1] = reducers of endogenous Her2 protein level, primary screen, SKBR3 breast tumor cells, AlphaScreen, ATP viability (AID 461;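 active = Her2 level under about 52% in both replicate screens, with viability over 70% of control, limit read from the data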;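 for Her2 level: lower value means less Her2 protein in the cells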;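 for viability: percent of carrier control wells set as 100% viability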); conditions: 18-24 h, measured here: SKBR3 viability, ATP luminescence, at 10 µM
[2] = biological target: Receptor tyrosine-protein kinase erbB-2 (Homo sapiens) (UniProt P04626); assay: as above; conditions: 18-24 h, at 10 µM, stronger effect = lower value
[3] = SK-BR-3 cell growth inhibitors, pilot screen, 24 h, human (AID 572); conditions: SK-BR-3 viability, CellTiter-Glo luminescence, at 10 µM, stronger effect = lower value;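 note: compound exposure lasted between 18 and 24 h rather than exactly 24 h; 100% = carrier-treated control wells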
[4] = HUVEC growth inhibition – cell-based, human, primary screen (AID 575;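 active = viability at or below 30% in both replicate assays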;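 note: 100% = median of untreated cell wells with 0.1% DMSO on each plate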); conditions: HUVEC proliferation, CellTiter-Glo luminescence, 72 h; at 10 µM; stronger effect = lower value
Method in brief: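 system = HUVEC primary cells | amount = 1250 cells/well | buffer or medium = supplemented EBM, 2% fetal bovine serum | dosing = single-point 10 µM, DMSO 0.1% final | times = 72 h compound incubation | detection = CTG luminescence | read-out = % viability relative to median vehicle-well signal on each plate | control set = vehicle and MePR control wells | format = collagen-coated 384-well format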

[5] = growth inhibitors of H69AR lung tumor, primary screen, human, duplicate replicates (AID 580;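 active = viability at or under a set limit in both replicates, limit being median viability minus 3 SD, cut at about 48% in these data, passing the limit was not always enough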;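 note: 100% = mean luminescence of untreated wells and 0% = no signal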); conditions: H69AR lung tumor cells viability, ATP luminescence, 72 h; at 10 µM; stronger effect = lower value
[6] = reversal of MRP1-mediated doxorubicin resistance, pilot screen, H69AR cells, doxorubicin co-treatment (AID 601;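 active = viability loss from added drug above about 55%, and viability with drug at most 40%, in both replicates, limit read from the data, passing the limit was not always enough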); conditions: CellTiter-Glo, 72 h, at 10 µM; for differential viability (reversal): stronger effect = higher value
[7] = 384-well plate pilot, post-Golgi transport modulator project, inhibition of yeast transport mutant growth (AID 636; in the data active = inhibition above about 31%); conditions: absorbance 615 nm, about 18 h, stronger effect = higher value
[8] = growth suppression of yeast trafficking mutant, preliminary HTS, modulators of trafficking downstream of Golgi apparatus project, 1536-format plate, OD 615 nm (AID 637; in the data active = inhibition above about 30%); conditions: yeast transport mutant growth, absorbance 615 nm, 18 h; stronger effect = higher value
[9] = H69AR cells + 2 uM doxorubicin, measured here: viability with 2 uM doxorubicin, stronger effect = lower value
[10] = H69AR cells, compound alone cytotoxicity

Chain of Receptor tyrosine-protein kinase erbB-2 (Homo sapiens) (P04626 whole entry, looked up): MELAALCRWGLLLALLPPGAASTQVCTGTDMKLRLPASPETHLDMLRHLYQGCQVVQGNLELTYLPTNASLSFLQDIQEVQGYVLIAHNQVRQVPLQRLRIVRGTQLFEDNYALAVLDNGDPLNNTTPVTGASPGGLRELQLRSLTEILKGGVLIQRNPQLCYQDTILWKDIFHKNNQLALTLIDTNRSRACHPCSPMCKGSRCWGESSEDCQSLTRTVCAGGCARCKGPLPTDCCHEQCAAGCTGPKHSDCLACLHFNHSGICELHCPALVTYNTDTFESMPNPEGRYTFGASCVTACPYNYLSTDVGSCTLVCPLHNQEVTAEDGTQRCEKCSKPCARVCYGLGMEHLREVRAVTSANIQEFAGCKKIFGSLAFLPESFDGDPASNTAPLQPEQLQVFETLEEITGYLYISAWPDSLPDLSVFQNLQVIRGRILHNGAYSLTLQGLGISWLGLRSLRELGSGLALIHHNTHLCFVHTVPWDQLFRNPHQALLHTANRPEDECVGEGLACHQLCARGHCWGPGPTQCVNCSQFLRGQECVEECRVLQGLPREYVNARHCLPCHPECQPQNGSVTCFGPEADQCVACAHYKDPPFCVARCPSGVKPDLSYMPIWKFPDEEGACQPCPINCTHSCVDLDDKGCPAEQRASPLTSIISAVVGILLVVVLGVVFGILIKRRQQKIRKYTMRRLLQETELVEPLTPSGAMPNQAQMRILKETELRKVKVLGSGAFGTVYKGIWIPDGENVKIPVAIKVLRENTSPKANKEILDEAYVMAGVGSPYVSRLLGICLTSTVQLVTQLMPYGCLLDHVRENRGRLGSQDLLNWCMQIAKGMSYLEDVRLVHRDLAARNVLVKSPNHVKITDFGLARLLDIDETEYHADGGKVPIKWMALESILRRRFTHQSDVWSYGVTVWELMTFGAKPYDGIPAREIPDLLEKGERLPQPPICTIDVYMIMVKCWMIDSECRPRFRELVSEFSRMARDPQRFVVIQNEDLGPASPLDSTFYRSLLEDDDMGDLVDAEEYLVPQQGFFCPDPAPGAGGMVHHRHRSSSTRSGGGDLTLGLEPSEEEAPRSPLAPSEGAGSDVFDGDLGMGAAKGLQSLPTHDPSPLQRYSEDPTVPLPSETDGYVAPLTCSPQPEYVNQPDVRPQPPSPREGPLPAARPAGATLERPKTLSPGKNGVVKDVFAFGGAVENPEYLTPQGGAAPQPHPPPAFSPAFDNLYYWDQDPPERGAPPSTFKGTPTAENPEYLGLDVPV

With `Cc1cc(Br)ccc1NC(=O)CCN1C(=O)c2ccncc2C1=O` the viability [1] was 104%, the Her2 level [2] was 113% (inactive) and the viability [3] was 104% (inactive). For the same compound, the viability [4] was 86.1% (inactive), the viability [5] was 95.6% (inactive) and the differential viability (reversal) ([6]; H69AR cells + 2 uM doxorubicin) was 3.85% (inactive). The viability [6, 9] was 91.7%, the viability [6, 10] was 95.6% and the inhibition [7] was -3.78% (inactive). For the same compound, the inhibition [8] was -9.18% (inactive).
With `Cc1nnc(C)n1/N=C/c1cccc(Oc2ccccc2)c1` the viability [1] was 100%, the Her2 level [2] was 78.5% (inactive) and the viability [3] was 100% (inactive). The viability [4] was 98% (inactive), the viability [5] was 87.4% (inactive) and the differential viability (reversal) ([6]; H69AR cells + 2 uM doxorubicin) was 4.77% (inactive). For the same compound, the viability [6, 9] was 82.6%, the viability [6, 10] was 87.4% and the inhibition [7] was -1.97% (inactive). The inhibition [8] was 0.16% (inactive).
In the case of `CCn1ncc(C2=NOC(C(=O)NCc3ccccc3)C2)c1C` (stereo not given), the viability [1] is reported as 91%, the Her2 level [2] is reported as 82.5% (inactive) and the viability [3] is reported as 91% (inactive). The viability [4] was 43.2% (inactive), the viability [5] was 27.5% (active) and the differential viability (reversal) ([6]; H69AR cells + 2 uM doxorubicin) was -33% (inactive). The viability [6, 9] was 60.4%, the viability [6, 10] was 27.5% and the inhibition [7] was -6.18% (inactive). For the same compound, the inhibition [8] was -1.9% (inactive).
In the case of `Cc1cc(NS(=O)(=O)c2ccccc2)n(-c2ccccc2)n1`, the viability [1] is reported as 106%, the Her2 level [2] is reported as 95.5% (inactive) and the viability [3] is reported as 106% (inactive). The viability [4] was 85.2% (inactive), the viability [5] was 96.2% (inactive) and the differential viability (reversal) ([6]; H69AR cells + 2 uM doxorubicin) was -2.34% (inactive). The viability [6, 9] was 98.6%, the viability [6, 10] was 96.2% and the inhibition [7] was -4.13% (inactive). The inhibition [8] was 2.1% (inactive).
For `Cc1cc(NC(=O)CCC(=O)N(CC(=O)NC2CCCC2)Cc2ccc(F)cc2)no1`, the viability [1] was 101%, the Her2 level [2] was 94% (inactive) and the viability [3] was 101% (inactive). For the same compound, the viability [4] was 88.9% (inactive), the viability [5] was 95.6% (inactive) and the differential viability (reversal) ([6]; H69AR cells + 2 uM doxorubicin) was 12.9% (inactive). The viability [6, 9] was 82.7%, the viability [6, 10] was 95.6% and the inhibition [7] was -5.87% (inactive). The inhibition [8] was -5.08% (inactive).
In the case of `CCOc1ccccc1N(C(=O)Cn1nnnc1-c1ccc(C)o1)C(CC)C(=O)NC(C)(C)C` (stereo not given), the viability [1] is reported as 88.5%, the Her2 level [2] is reported as 105% (inactive) and the viability [3] is reported as 88.5% (inactive). For the same compound, the viability [4] was 120% (inactive), the viability [5] was 88.5% (inactive) and the differential viability (reversal) ([6]; H69AR cells + 2 uM doxorubicin) was -14.7% (inactive). For the same compound, the viability [6, 9] was 103%, the viability [6, 10] was 88.5% and the inhibition [7] was 1.51% (inactive). For the same compound, the inhibition [8] was 4.6% (inactive).
In the case of `CC(=O)c1cccc(NC(=O)N2CCCc3ccccc32)c1`, the viability [1] is reported as 105%, the Her2 level [2] is reported as 104% (inactive) and the viability [3] is reported as 105% (inactive). The viability [4] was 95% (inactive), the viability [5] was 93.6% (inactive) and the differential viability (reversal) ([6]; H69AR cells + 2 uM doxorubicin) was 2.88% (inactive). For the same compound, the viability [6, 9] was 90.7%, the viability [6, 10] was 93.6% and the inhibition [7] was -3.73% (inactive). For the same compound, the inhibition [8] was 3.93% (inactive).
With `CC(=O)NC(=O)NC1CSCC1OC(C)=O` (stereo not given) the viability [1] was 112%, the Her2 level [2] was 89% (inactive) and the viability [3] was 112% (inactive). The viability [4] was 106% (inactive), the viability [5] was 92.8% (inactive) and the differential viability (reversal) ([6]; H69AR cells + 2 uM doxorubicin) was 5.96% (inactive). For the same compound, the viability [6, 9] was 86.9%, the viability [6, 10] was 92.8% and the inhibition [7] was -6.53% (inactive). The inhibition [8] was 0.48% (inactive).
In the case of `Cc1nn(-c2ccc(F)cc2)c2nc(N)c(C#N)c(-c3cccs3)c12`, the viability [1] is reported as 80.5%, the Her2 level [2] is reported as 75.5% (inactive) and the viability [3] is reported as 80.5% (inactive). The viability [4] was 85.4% (inactive), the viability [5] was 86.2% (inactive) and the differential viability (reversal) ([6]; H69AR cells + 2 uM doxorubicin) was 4.98% (inactive). For the same compound, the viability [6, 9] was 81.3%, the viability [6, 10] was 86.2% and the inhibition [7] was -0.79% (inactive). The inhibition [8] was 3.44% (inactive).
With `COc1ccc(NC(=O)CSC2=C(C#N)C(c3ccco3)C3=C(CCCC3=O)N2)c(OC)c1` (stereo not given) the viability [1] was 108%, the Her2 level [2] was 93% (inactive) and the viability [3] was 108% (inactive). For the same compound, the viability [4] was 86.6% (inactive), the viability [5] was 73% (inactive) and the differential viability (reversal) ([6]; H69AR cells + 2 uM doxorubicin) was 4.23% (inactive). The viability [6, 9] was 68.8%, the viability [6, 10] was 73% and the inhibition [7] was -2.11% (inactive). The inhibition [8] was 0.65% (inactive).
For `CCOC(=O)c1cccc(NC(=O)CSc2nnc(-c3ccoc3C)n2CCOC)c1`, the viability [1] was 102%, the Her2 level [2] was 92% (inactive) and the viability [3] was 102% (inactive). The viability [4] was 91.6% (inactive), the viability [5] was 89.7% (inactive) and the differential viability (reversal) ([6]; H69AR cells + 2 uM doxorubicin) was -2.74% (inactive). For the same compound, the viability [6, 9] was 92.4%, the viability [6, 10] was 89.7% and the inhibition [7] was -1.45% (inactive). For the same compound, the inhibition [8] was 0.81% (inactive).
For `COC(=O)c1ccccc1NS(=O)(=O)c1ccc(F)cc1`, the viability [1] was 120%, the Her2 level [2] was 83.5% (inactive) and the viability [3] was 120% (inactive). For the same compound, the viability [4] was 104% (inactive), the viability [5] was 102% (inactive) and the differential viability (reversal) ([6]; H69AR cells + 2 uM doxorubicin) was 13.1% (inactive). For the same compound, the viability [6, 9] was 88.4%, the viability [6, 10] was 102% and the inhibition [7] was -7.26% (inactive). For the same compound, the inhibition [8] was -3.49% (inactive).
For `CCOC(=O)C1=C(C)Nc2ncnn2C1c1cc(OC)ccc1OC` (stereo not given), the viability [1] was 92.5%, the Her2 level [2] was 84.5% (inactive) and the viability [3] was 92.5% (inactive). The viability [4] was 84.6% (inactive), the viability [5] was 81.8% (inactive) and the differential viability (reversal) ([6]; H69AR cells + 2 uM doxorubicin) was 0.51% (inactive). The viability [6, 9] was 81.3%, the viability [6, 10] was 81.8% and the inhibition [7] was -6.22% (inactive). The inhibition [8] was 1.17% (inactive).
For `CCOc1ccc(S(=O)(=O)NCC2CCCO2)c2cccnc12` (stereo not given), the viability [1] was 99%, the Her2 level [2] was 99.5% (inactive) and the viability [3] was 99% (inactive). The viability [4] was 93.8% (inactive), the viability [5] was 93.6% (inactive) and the differential viability (reversal) ([6]; H69AR cells + 2 uM doxorubicin) was 6.55% (inactive). For the same compound, the viability [6, 9] was 87.1%, the viability [6, 10] was 93.6% and the inhibition [7] was 0.13% (inactive). For the same compound, the inhibition [8] was 5.08% (inactive).
In the case of `CCN(CC)S(=O)(=O)c1ccc(F)cc1`, the viability [1] is reported as 116%, the Her2 level [2] is reported as 106% (inactive) and the viability [3] is reported as 116% (inactive). For the same compound, the viability [4] was 98.7% (inactive), the viability [5] was 93% (inactive) and the differential viability (reversal) ([6]; H69AR cells + 2 uM doxorubicin) was 5.97% (inactive). The viability [6, 9] was 87.1%, the viability [6, 10] was 93% and the inhibition [7] was -8.77% (inactive). The inhibition [8] was 4.13% (inactive).
With `Cc1cnc(C(=O)OCC(=O)Nc2ccc(Cl)cc2Cl)cn1` the viability [1] was 89.5%, the Her2 level [2] was 100% (inactive) and the viability [3] was 89.5% (inactive). The viability [4] was 90.5% (inactive), the viability [5] was 103% (inactive) and the differential viability (reversal) ([6]; H69AR cells + 2 uM doxorubicin) was 16.4% (inactive). For the same compound, the viability [6, 9] was 86.3%, the viability [6, 10] was 103% and the inhibition [7] was -8.49% (inactive). The inhibition [8] was 2.38% (inactive).
